Test results taken from paper PMC3701953 (Bioorganic & medicinal chemistry letters, 2013).
pEC50: −log10 of the molar value. Where two headings read alike, the source gives them in different places.

Experiments:
[1] = test system: HIV-1 NL4-3; assay: In vitro anti-HIV-1 NL4-3 antiviral assay in MAGI cells; type: cell-based; conditions: HIV-1 NL4-3, MAGI cells, mean of three determinations; for pEC50: read-out: EC50 (SD), concentration for 50% inhibition of virus replication; for EC90: read-out: EC90 (SD), concentration for 90% reduction of virus replication
Procedure, shortened: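 MAGI cells carrying an LTR–β-galactosidase reporter were infected with HIV-1 in the presence of test compound. Infection and Tat expression drive the reporter through the HIV-1 LTR. Cells were lysed 6 days after infection, and β-galactosidase activity was read by chemiluminescence. Values are the mean of three determinations.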

[2] = test system: MAGI cells; assay: Compound toxicity in MAGI cells by MTS dye reduction; type: cell-based
[3] = Stability in pooled, mixed-gender human liver microsomes; type: in vitro ADME
Procedure, shortened: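 Test compound incubated with 0.5 mg/mL microsomal protein in 100 mM potassium phosphate (pH 7.4), with 5 mM MgCl₂, 5 mM G-6-P, 0.5 U/mL G-6-P-DH and 2 mM NADPH. Mixtures were preincubated 3 min at 37 °C, started with NADPH and run 60 min. Aliquots taken at 0, 15, 30, 45 and 60 min were quenched in ice-cold acetonitrile and centrifuged. Supernatant analysed by reversed-phase HPLC-UV at 360 nm. Mean of three determinations, S.D.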

[4] = molecular target: CYP 3A4 (Homo sapiens, UniProt P08684); assay: CYP 3A4 substrate activity in pooled human liver microsomes; type: in vitro ADME; conditions: relative to control (100%)
[5] = molecular target: CYP 2D6 (Homo sapiens, UniProt P10635); assay: CYP 2D6 substrate activity in pooled human liver microsomes; type: in vitro ADME; conditions: for Substrate Activity % ±S.D.: dextromethorphan 200 µM, relative to control (100%)
Procedure, shortened: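 Pooled human liver microsomes incubated with the probe substrate and a range of test compound concentrations in 100 mM potassium phosphate (pH 7.4) with 5 mM MgCl₂. Mixtures were preincubated 3 min at 37 °C, then started with NADPH (final 2 mM). Substrate and metabolite were quantified by reversed-phase HPLC-UV: CYP3A4, testosterone/6β-hydroxytestosterone at 254 nm; CYP2D6, dextromethorphan/dextrorphan at 278 nm. Mean of three determinations, S.D.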

[6] = test system: HIV-1 NL4-3; conditions: read-out: anti-HIV-1 activity in cell culture EC50; MAGI cells; cited from earlier work

CYP 2D6, sequence (P10635 whole entry): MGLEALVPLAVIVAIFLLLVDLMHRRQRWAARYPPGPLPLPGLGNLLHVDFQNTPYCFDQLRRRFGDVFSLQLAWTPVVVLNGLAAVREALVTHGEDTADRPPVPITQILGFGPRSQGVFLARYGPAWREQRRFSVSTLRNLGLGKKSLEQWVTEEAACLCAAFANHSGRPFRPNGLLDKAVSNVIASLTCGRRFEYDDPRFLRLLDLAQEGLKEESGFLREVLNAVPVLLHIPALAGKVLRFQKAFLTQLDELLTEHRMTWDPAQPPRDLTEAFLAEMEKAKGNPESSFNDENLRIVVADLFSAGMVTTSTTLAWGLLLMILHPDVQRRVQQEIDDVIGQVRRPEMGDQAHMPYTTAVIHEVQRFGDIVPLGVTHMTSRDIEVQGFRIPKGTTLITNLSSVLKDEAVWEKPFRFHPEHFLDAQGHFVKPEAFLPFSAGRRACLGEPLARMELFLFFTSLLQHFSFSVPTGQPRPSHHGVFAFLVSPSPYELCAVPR
CYP 3A4, sequence (P08684 whole entry): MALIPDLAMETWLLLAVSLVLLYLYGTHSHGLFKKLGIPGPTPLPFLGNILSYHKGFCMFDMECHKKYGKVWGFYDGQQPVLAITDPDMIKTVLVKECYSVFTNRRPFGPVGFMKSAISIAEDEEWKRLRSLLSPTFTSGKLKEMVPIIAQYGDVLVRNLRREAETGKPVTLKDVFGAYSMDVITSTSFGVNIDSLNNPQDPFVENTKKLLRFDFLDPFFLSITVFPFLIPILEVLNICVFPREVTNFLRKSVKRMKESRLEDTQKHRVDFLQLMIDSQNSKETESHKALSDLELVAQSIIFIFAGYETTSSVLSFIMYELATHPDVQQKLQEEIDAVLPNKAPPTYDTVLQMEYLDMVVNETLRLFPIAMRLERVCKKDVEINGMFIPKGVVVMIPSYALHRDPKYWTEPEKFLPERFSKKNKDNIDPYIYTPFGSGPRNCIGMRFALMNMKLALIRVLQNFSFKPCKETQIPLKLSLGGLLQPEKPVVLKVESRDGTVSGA

| Compound | pEC50 [1] | EC90 [1] [nM] | CC50 ([2]; read-out: CC50, concentration to reduce cell viability by 50%, MAGI cells, MTS dye reduction) [nM] | stability in pooled human liver microsomes (result in words) [3] | Substrate Activity % ±S.D. ([4]; testosterone 100 µM, compound 3 at 12.5 µM) [%] | Substrate Activity % ±S.D. ([4]; testosterone 100 µM, compound 3 at 25 µM) [%] | Substrate Activity % ±S.D. ([4]; testosterone 100 µM, compound 3 at 50 µM) [%] | Substrate Activity % ±S.D. ([4]; triazolam 200 µM, compound 3 at 12.5 µM) [%] | Substrate Activity % ±S.D. ([4]; triazolam 200 µM, compound 3 at 25 µM) [%] | Substrate Activity % ±S.D. ([4]; triazolam 200 µM, compound 3 at 50 µM) [%] | Substrate Activity % ±S.D. ([5]; compound 3 at 12.5 µM) [%] | Substrate Activity % ±S.D. ([5]; compound 3 at 25 µM) [%] | Substrate Activity % ±S.D. ([5]; compound 3 at 50 µM) [%] | inhibition or activation of CYP 2D6 (result in words) ([5]; pooled human liver microsomes, dextromethorphan as substrate) | pEC50 [6] | CC50 [2] [nM] |
| --- | --- | --- | --- | --- | --- | --- | --- | --- | --- | --- | --- | --- | --- | --- | --- | --- |
| (1S,2S)-4-(5-(2,4-difluorobenzyl)-1-(2-fluorobenzyl)-2-oxo-1,2-dihydropyridin-3-yl)-4-hydroxy-N-(2-hydroxycyclopentyl)but-3-enamide [compound 3] | 7.60 | 415 | 40400 | relatively stable | 109 ±13 | 97 ±18 | 112 ±15 | 124 ±23 | 98 ±7 | 100 ±8 | 86 ±7 | 87 ±17 | 87 ±13 | neither a significant inhibitor nor an activator |  |  |
| O=C(O)C(=O)C=C(O)c1cc(Cc2ccc(F)cc2F)cn(Cc2ccccc2F)c1=O [compound 1, 4-(5-(2,4-difluorobenzyl)-1-(2-fluorobenzyl)-2-oxo-1,2-dihydropyridin-3-yl)-4-hydroxy-2-oxobut-3-enoic acid] |  |  |  |  |  |  |  |  |  |  |  |  |  |  | 6.30 |  |
| (1R,2R)-4-(5-(2,4-difluorobenzyl)-1-(2-fluorobenzyl)-2-oxo-1,2-dihydropyridin-3-yl)-4-hydroxy-N-(2-hydroxycyclopentyl)but-3-enamide [compound 4] | 7.37 | 871 |  |  |  |  |  |  |  |  |  |  |  |  |  | 137000 |
